Laboratory results from ChEMBL document CHEMBL1144553, “alpha-Biphenylsulfonylamino 2-methylpropyl phosphonates: enantioselective synthesis and selective inhibition of MMPs” (Bioorg Med Chem, 2007).

What was measured:
Interstitial collagenase = target: T1, Interstitial collagenase (Homo sapiens, UniProt P03956); assay: Inhibition of MMP1
T1 sequence (P03956 whole entry): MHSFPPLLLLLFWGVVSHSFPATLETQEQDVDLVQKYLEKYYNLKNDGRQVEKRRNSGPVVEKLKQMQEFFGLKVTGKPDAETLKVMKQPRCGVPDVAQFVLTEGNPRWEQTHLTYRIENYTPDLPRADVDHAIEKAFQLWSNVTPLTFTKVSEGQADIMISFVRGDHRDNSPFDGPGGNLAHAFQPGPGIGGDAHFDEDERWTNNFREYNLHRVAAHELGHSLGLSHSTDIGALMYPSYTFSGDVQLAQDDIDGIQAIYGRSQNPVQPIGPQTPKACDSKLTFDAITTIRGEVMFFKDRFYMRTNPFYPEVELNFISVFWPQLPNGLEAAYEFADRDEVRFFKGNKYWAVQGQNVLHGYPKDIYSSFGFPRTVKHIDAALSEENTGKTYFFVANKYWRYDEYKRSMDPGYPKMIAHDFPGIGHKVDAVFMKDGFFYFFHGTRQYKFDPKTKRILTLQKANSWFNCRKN
Outline: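 Pro-MMP-1 from a commercial source, activated with APMA (2 mM, 1 h, 37 °C). Enzyme at 0.20 nM final was preincubated 4 h at 25 °C with inhibitor at seven concentrations in Tris 50 mM pH 7.5, NaCl, CaCl2, Brij 35 and 1% DMSO. Mca-Lys-Pro-Leu-Gly-Leu-Dpa-Ala-Arg-NH2 was added and fluorescence (ex 325/em 400 nm) read every 15 s for 20 min, in triplicate. IC50 from Vi/Vo = 1/(1+[I]/IC50).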

[1] = target: 72 kDa type IV collagenase (Homo sapiens, UniProt P08253); assay: Inhibition of human recombinant MMP2 expressed in mouse myeloma cells; type: cell-based
Sequence of 72 kDa type IV collagenase (P08253 whole entry): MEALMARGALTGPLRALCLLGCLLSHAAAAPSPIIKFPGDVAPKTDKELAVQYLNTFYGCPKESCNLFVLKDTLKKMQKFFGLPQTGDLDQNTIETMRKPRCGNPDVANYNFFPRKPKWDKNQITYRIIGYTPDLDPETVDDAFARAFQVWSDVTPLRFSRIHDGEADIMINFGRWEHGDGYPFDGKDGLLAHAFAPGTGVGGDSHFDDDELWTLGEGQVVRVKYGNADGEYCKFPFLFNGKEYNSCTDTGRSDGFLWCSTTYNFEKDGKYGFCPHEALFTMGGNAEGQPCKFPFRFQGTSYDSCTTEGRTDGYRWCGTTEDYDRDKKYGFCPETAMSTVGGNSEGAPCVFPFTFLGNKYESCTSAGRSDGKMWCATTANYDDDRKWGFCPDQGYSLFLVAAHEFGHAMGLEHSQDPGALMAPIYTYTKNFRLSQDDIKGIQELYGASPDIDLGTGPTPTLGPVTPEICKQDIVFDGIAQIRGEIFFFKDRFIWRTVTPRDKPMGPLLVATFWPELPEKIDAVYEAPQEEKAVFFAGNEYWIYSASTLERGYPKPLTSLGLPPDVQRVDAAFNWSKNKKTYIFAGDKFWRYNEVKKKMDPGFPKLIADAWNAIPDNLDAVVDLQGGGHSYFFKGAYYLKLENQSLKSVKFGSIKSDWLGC
Outline: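 Recombinant human pro-MMP-2 from transfected mouse myeloma cells, activated with APMA (2 mM, 1 h, 37 °C) and used at 2.9 nM final. It was preincubated 4 h at 25 °C with inhibitor (seven concentrations) in Tris 50 mM pH 7.5 buffer with 1% DMSO. Mca-Lys-Pro-Leu-Gly-Leu-Dpa-Ala-Arg-NH2 fluorescence (ex 325/em 400 nm) was read every 15 s for 20 min, in triplicate. IC50 from Vi/Vo = 1/(1+[I]/IC50).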

Stromelysin-1 [2] = target: T2, Stromelysin-1 (Homo sapiens, UniProt P08254); assay: Inhibition of MMP3
Outline: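 Purchased MMP-3 at 1 nM final was preincubated with inhibitor (seven concentrations) for 4 h at 25 °C in Tris pH 7.5 assay buffer containing CaCl2, Brij 35 and 1% DMSO. Substrate was Mca-Arg-Pro-Lys-Pro-Val-Glu-Nva-Trp-Arg-Lys(Dnp)-NH2, with fluorescence (ex 325/em 400 nm) read every 15 s over 20 min, in triplicate. IC50 from initial velocities via Vi/Vo = 1/(1+[I]/IC50).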
Target sequence in this assay (P08254 whole entry): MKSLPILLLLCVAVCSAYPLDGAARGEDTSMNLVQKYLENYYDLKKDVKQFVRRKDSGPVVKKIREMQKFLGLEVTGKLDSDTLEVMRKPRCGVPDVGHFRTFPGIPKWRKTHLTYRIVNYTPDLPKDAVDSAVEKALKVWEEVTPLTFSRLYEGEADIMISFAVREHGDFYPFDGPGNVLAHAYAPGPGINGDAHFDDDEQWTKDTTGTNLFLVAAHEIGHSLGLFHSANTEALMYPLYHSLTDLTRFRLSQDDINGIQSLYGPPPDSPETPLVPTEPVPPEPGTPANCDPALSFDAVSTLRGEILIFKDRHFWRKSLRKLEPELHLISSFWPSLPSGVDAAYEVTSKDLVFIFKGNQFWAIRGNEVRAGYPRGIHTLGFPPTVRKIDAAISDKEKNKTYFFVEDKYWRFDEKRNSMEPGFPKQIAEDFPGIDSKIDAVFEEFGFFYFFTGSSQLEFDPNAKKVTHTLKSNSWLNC

Matrilysin = target: T3, Matrilysin (Homo sapiens, UniProt P09237); assay: Inhibition of MMP7
T3 sequence (P09237 whole entry): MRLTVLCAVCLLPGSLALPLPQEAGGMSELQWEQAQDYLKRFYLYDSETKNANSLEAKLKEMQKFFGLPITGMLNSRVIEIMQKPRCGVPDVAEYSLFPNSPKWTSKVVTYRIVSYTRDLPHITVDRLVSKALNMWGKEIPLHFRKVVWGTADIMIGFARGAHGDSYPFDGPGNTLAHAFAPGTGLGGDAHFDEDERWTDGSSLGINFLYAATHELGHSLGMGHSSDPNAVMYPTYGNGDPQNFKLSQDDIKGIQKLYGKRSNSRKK
Outline: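 Pro-MMP-7 from a commercial source, activated with APMA (1 mM, 1 h, 37 °C) and used at 2.4 nM final. It was preincubated 4 h at 25 °C with inhibitor at seven concentrations in Tris pH 7.5 buffer (CaCl2, Brij 35, 1% DMSO). Mca-Lys-Pro-Leu-Gly-Leu-Dpa-Ala-Arg-NH2 cleavage was monitored fluorimetrically (ex 325/em 400 nm) every 15 s for 20 min, in triplicate. IC50 via Vi/Vo = 1/(1+[I]/IC50).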

Neutrophil collagenase = Neutrophil collagenase (Homo sapiens, UniProt P22894); assay: Inhibition of MMP8
Sequence of Neutrophil collagenase (P22894 whole entry): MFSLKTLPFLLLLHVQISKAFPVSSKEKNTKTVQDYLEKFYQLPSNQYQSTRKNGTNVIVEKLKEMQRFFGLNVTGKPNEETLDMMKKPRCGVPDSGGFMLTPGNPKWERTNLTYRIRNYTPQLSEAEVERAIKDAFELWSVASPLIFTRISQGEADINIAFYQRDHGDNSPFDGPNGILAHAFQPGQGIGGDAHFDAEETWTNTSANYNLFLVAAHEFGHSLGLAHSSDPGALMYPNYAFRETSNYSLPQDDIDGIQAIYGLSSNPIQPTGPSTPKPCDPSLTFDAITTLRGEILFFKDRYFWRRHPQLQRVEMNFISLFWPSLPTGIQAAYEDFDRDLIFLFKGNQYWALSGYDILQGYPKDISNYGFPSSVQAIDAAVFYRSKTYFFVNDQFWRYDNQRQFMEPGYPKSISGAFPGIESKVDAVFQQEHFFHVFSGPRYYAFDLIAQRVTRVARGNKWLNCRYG

[3] = target: T4, Matrix metalloproteinase-9 (Homo sapiens, UniProt P14780); assay: Inhibition of human recombinant MMP9 expressed in mouse myeloma cells; type: cell-based
T4 sequence (P14780 whole entry): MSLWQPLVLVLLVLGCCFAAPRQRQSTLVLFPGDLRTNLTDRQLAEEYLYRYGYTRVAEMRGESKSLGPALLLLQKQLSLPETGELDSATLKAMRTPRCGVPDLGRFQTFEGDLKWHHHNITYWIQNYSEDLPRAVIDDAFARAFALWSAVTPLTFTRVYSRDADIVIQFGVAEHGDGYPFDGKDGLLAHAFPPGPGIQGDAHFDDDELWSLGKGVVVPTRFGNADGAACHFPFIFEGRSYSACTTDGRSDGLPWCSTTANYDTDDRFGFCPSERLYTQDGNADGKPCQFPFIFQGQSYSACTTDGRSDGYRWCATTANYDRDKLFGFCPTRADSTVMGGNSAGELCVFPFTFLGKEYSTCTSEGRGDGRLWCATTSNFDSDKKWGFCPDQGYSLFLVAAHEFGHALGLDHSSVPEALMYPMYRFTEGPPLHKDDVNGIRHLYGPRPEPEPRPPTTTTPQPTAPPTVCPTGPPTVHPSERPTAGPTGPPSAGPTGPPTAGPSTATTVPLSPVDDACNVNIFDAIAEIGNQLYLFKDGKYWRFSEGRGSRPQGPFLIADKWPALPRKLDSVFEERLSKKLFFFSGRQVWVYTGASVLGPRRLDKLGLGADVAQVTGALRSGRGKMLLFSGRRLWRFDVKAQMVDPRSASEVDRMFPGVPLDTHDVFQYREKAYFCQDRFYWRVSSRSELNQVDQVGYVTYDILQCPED
Outline: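 Human pro-MMP-9 expressed in transfected mouse myeloma cells, APMA-activated (1 mM, 1 h, 37 °C) and used at 2.7 nM final. Preincubated 4 h at 25 °C with inhibitor at seven concentrations in Tris pH 7.5/CaCl2/Brij 35 buffer with 1% DMSO. Fluorogenic Mca-Lys-Pro-Leu-Gly-Leu-Dpa-Ala-Arg-NH2 hydrolysis (ex 325/em 400 nm) was read every 15 s for 20 min, in triplicate. IC50 via Vi/Vo = 1/(1+[I]/IC50).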

Collagenase 3 [4] = target: T5, Collagenase 3 (Homo sapiens, UniProt P45452); assay: Inhibition of MMP13
Outline: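 Purchased pro-MMP-13 was APMA-activated (1 mM, 0.5 h, 37 °C) and used at 0.66 nM final. It was preincubated with inhibitor (seven concentrations) for 4 h at 25 °C in Tris pH 7.5 buffer with CaCl2, Brij 35 and 1% DMSO. Cleavage of Mca-Lys-Pro-Leu-Gly-Leu-Dpa-Ala-Arg-NH2 was followed by fluorescence (ex 325/em 400 nm) every 15 s for 20 min, in triplicate. IC50 fitted to Vi/Vo = 1/(1+[I]/IC50).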

[5] = target: T6, Matrix metalloproteinase-14 (Homo sapiens, UniProt P50281); assay: Inhibition of MMP14
Outline: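 Commercial MMP-14 at 1 nM final, preincubated 4 h at 25 °C with inhibitor at seven concentrations in Tris 50 mM pH 7.5/NaCl/CaCl2/Brij 35 buffer with 1% DMSO. Read-out was fluorogenic substrate Mca-Lys-Pro-Leu-Gly-Leu-Dpa-Ala-Arg-NH2 hydrolysis (ex 325, em 400 nm), recorded every 15 s for 20 min, in triplicate. IC50 from Vi/Vo = 1/(1+[I]/IC50).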

[6] = target: T4, Matrix metalloproteinase-9; assay: Inhibition of human recombinant MMP9 expressed in mouse myeloma cells at 100 uM; type: cell-based
Collagenase 3 [7] = target: T5, Collagenase 3; assay: Inhibition of MMP13 at 100 uM
[8] = target: T7, Interstitial collagenase (Homo sapiens) (UniProt P03956); assay: Inhibition of human recombinant MMP1 at 100 uM
T7 sequence (whole entry): T1 sequence (P03956 whole entry)

Stromelysin-1 [9] = target: T2, Stromelysin-1; assay: Inhibition of MMP3 at 100 uM
Target sequence in this assay (P08254 100-477 limits assumed): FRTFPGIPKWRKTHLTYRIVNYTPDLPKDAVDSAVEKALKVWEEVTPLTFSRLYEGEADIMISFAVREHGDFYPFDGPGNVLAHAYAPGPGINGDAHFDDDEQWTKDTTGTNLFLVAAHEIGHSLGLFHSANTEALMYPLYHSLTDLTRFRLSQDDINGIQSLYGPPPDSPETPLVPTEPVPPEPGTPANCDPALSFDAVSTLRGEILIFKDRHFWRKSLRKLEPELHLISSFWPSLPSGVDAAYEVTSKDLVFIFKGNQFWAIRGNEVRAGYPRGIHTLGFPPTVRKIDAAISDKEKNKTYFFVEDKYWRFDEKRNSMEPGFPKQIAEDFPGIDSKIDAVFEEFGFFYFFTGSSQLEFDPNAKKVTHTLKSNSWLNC

[10] = target: T8, Matrilysin (Homo sapiens) (UniProt P09237); assay: Inhibition of MMP7 at 100 uM
T8 sequence (whole entry): T3 sequence (P09237 whole entry)

[11] = target: T6, Matrix metalloproteinase-14; conditions: 100 uM

With `CC(C)[C@H](NS(=O)(=O)c1ccc(-c2ccc(Cl)cc2)cc1)P(=O)(O)O` the IC50 (Interstitial collagenase) was 77 nM, the IC50 [1] was 8.7 nM and the IC50 (Stromelysin-1 [2]) was 28 nM. For the same molecule, the IC50 (Matrilysin) was 1700 nM, the IC50 (Neutrophil collagenase) was 0.81 nM and the IC50 [3] was 21 nM. It also gave an IC50 (Collagenase 3 [4]) of 5.3 nM and an IC50 [5] of 47 nM.
Molecule `COc1ccc(-c2ccc(S(=O)(=O)N[C@@H](C(C)C)P(=O)(O)O)cc2)cc1` has an IC50 (Interstitial collagenase) of 150 nM, an IC50 [1] of 1.5 nM and an IC50 (Stromelysin-1 [2]) of 52 nM. It also gave an IC50 (Matrilysin) of 460 nM, an IC50 [3] of 8 nM and an IC50 (Collagenase 3 [4]) of 2.6 nM. The IC50 [5] was 79 nM.
For `CCOc1ccc(-c2ccc(S(=O)(=O)N[C@@H](C(C)C)P(=O)(O)O)cc2)cc1`, the IC50 (Interstitial collagenase) was 450 nM, the IC50 [1] was 0.39 nM and the IC50 (Stromelysin-1 [2]) was 12 nM. The IC50 (Matrilysin) was 450 nM, the IC50 (Neutrophil collagenase) was 0.37 nM and the IC50 [3] was 0.56 nM. For the same molecule, the IC50 (Collagenase 3 [4]) was 1.1 nM and the IC50 [5] was 11 nM.
With `Cc1ccc(-c2ccc(S(=O)(=O)N[C@@H](C(C)C)P(=O)(O)O)cc2)cc1` the IC50 (Interstitial collagenase) was 98 nM, the IC50 [1] was 2.3 nM and the IC50 (Stromelysin-1 [2]) was 45 nM. For the same molecule, the IC50 (Matrilysin) was 150 nM, the IC50 (Neutrophil collagenase) was 0.39 nM and the IC50 [3] was 4.1 nM. The IC50 (Collagenase 3 [4]) was 3.3 nM and the IC50 [5] was 11 nM.
`CC(C)[C@H](NS(=O)(=O)c1ccc(-c2ccc(F)cc2)cc1)P(=O)(O)O` was tested, and the IC50 (Interstitial collagenase) was 160 nM, the IC50 [1] was 20 nM and the IC50 (Stromelysin-1 [2]) was 150 nM. It also gave an IC50 (Matrilysin) of 1400 nM, an IC50 (Neutrophil collagenase) of 1.1 nM and an IC50 [3] of 59 nM. The IC50 (Collagenase 3 [4]) was 13 nM and the IC50 [5] was 32 nM.
In the case of `COc1ccc(-c2ccc(S(=O)(=O)N[C@H](C(C)C)P(=O)(O)O)cc2)cc1`, the inhibition [6] is reported as 40%, the inhibition (Collagenase 3 [7]) is reported as 68% and the IC50 [1] is reported as 1100 nM. The inhibition [8] was 5%, the inhibition (Stromelysin-1 [9]) was 16% and the inhibition [10] was 17%. The inhibition [11] was 63%.
Work on `CC(C)[C@H](NS(=O)(=O)c1ccc(-c2cccc(Cl)c2)cc1)P(=O)(O)O` yielded an IC50 (Interstitial collagenase) of 320 nM, an IC50 [1] of 30 nM and an IC50 (Stromelysin-1 [2]) of 440 nM. It also gave an IC50 (Matrilysin) of 2900 nM, an IC50 (Neutrophil collagenase) of 1.3 nM and an IC50 [3] of 160 nM. It also gave an IC50 (Collagenase 3 [4]) of 24 nM and an IC50 [5] of 75 nM.
For `CC(C)Oc1ccc(-c2ccc(S(=O)(=O)N[C@@H](C(C)C)P(=O)(O)O)cc2)cc1`, the IC50 (Interstitial collagenase) was 600 nM, the IC50 [1] was 1.8 nM and the IC50 (Stromelysin-1 [2]) was 36 nM. It also gave an IC50 (Matrilysin) of 2000 nM, an IC50 (Neutrophil collagenase) of 1.5 nM and an IC50 [3] of 24 nM. For the same molecule, the IC50 (Collagenase 3 [4]) was 4.2 nM and the IC50 [5] was 130 nM.
Molecule `Cc1cccc(-c2ccc(S(=O)(=O)N[C@@H](C(C)C)P(=O)(O)O)cc2)c1` has an IC50 (Interstitial collagenase) of 320 nM, an IC50 [1] of 24 nM and an IC50 (Stromelysin-1 [2]) of 230 nM. For the same molecule, the IC50 (Matrilysin) was 1100 nM, the IC50 (Neutrophil collagenase) was 0.4 nM and the IC50 [3] was 64 nM. It also gave an IC50 (Collagenase 3 [4]) of 15 nM and an IC50 [5] of 26 nM.
In the case of `CC(C)[C@H](NS(=O)(=O)c1ccc(-c2cccc(F)c2)cc1)P(=O)(O)O`, the IC50 (Interstitial collagenase) is reported as 590 nM, the IC50 [1] is reported as 53 nM and the IC50 (Stromelysin-1 [2]) is reported as 1200 nM. It also gave an IC50 (Matrilysin) of 20000 nM, an IC50 (Neutrophil collagenase) of 2.4 nM and an IC50 [3] of 170 nM. The IC50 (Collagenase 3 [4]) was 63 nM and the IC50 [5] was 180 nM.
`CC(C)[C@H](NS(=O)(=O)c1ccc(CCc2ccccc2)cc1)P(=O)(O)O` was tested, and the IC50 [1] was 980 nM, the IC50 (Matrilysin) was 50000 nM and the IC50 (Neutrophil collagenase) was 260 nM. For the same molecule, the IC50 [3] was 7100 nM, the IC50 (Collagenase 3 [4]) was 820 nM and the IC50 [5] was 6000 nM. The inhibition [8] was 33% and the inhibition (Stromelysin-1 [9]) was 34%.
Molecule `COc1ccc(CCc2ccc(S(=O)(=O)N[C@@H](C(C)C)P(=O)(O)O)cc2)cc1` has an IC50 [1] of 790 nM, an IC50 (Matrilysin) of 130000 nM and an IC50 (Neutrophil collagenase) of 110 nM. For the same molecule, the IC50 [3] was 680 nM, the IC50 (Collagenase 3 [4]) was 480 nM and the IC50 [5] was 40000 nM. It also gave an inhibition [8] of 9% and an inhibition (Stromelysin-1 [9]) of 31%.
